High-throughput results: PubChem BioAssay, several laboratories
hERG rescue = shields human hERG channel from block by proarrhythmic agents | actives 0.51% (n = 310,000) | AID 1511 | Q12809 | CHO-hERG, FluxOR thallium flux, dofetilide IC70 present | activation (rescue from dofetilide block), less the hit threshold, % at 10 µM;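 active means activation above the mean of controls blocked by dofetilide plus 5 SD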;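 further: thallium influx through hERG after potassium depolarization seen as dye fluorescence rise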
Target sequence (Q12809 whole entry, looked up): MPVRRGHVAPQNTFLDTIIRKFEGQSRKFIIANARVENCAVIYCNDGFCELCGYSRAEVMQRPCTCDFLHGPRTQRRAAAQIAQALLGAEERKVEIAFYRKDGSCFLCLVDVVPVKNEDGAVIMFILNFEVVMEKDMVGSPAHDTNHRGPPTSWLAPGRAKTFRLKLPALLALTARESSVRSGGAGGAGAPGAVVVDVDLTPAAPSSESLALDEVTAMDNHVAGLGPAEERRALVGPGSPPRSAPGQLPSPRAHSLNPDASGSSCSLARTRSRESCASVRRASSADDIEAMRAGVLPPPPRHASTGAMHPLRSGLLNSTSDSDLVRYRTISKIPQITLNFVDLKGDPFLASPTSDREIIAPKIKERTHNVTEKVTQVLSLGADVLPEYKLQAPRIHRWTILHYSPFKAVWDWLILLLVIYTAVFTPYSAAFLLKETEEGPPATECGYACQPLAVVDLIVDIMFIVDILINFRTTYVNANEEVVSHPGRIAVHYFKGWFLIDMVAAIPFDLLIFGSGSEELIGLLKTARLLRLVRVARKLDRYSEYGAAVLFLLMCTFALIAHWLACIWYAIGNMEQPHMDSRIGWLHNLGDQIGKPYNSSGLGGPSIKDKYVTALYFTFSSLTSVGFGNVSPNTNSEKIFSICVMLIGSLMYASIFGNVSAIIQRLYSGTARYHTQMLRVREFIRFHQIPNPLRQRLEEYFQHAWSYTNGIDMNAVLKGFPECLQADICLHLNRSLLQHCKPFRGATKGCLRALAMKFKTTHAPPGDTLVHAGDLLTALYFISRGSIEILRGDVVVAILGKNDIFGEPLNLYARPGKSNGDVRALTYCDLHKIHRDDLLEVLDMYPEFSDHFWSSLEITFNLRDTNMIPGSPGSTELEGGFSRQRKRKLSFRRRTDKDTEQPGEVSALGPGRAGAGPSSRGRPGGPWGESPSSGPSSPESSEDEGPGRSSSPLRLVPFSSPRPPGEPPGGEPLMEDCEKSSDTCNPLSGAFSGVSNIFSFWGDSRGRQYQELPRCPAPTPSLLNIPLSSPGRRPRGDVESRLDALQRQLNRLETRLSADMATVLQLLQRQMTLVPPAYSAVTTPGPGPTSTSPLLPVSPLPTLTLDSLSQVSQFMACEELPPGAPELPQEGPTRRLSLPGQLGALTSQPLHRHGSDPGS
SUMO Mot1 rescue = inhibitors of SUMOylation pathway: yeast Mot1-301 growth rescue | actives 1% (n = 320,000) | growth rescue, % at 18.8 µM | S. cerevisiae Mot1-301 growth rescue, ATP luminescence, 38.5C; percent above DMSO median, 100 means doubled | AID 2716;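 active means every valid replicate shows activation above 250% relative to neutral control wells; inactive means the rest, any valid replicate at or below 250%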;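 further: OY570 slx delta 5 strain wells were the positive control but not used for scaling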
KCNQ1 inh = inhibitors of human KCNQ1 potassium channel | CHO-K1 KCNQ1, FluxOR thallium flux fluorescence; hits give high values | B-score at 10 µM | actives 1.3% (n = 310,000) | AID 2642;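 active means compounds whose thallium flux B-score, printed positive for inhibition, exceeds three library SD while starting fluorescence stays within three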;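 further: channel opened by potassium depolarization with thallium stimulus after 20 min compound exposure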
KCC2 mod = modulators of human KCC2 chloride dependent transport; Q9H2X9; KCC2 cells, thallium flux FluoZin-2 fluorescence; actives 2.2% (n = 190,000); AID 1456; B-score of Tl+ flux slope (higher = more flux/activation; lower = inhibition) at 10 µM;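 active means thallium flux slope and its plate-corrected score both differing from the plate sample mean at a set confidence after two filtering rounds, in either direction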;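 further: slope of fluorescence scaled to starting intensity during 10 to 20 s after thallium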
KCNQ1 act = potentiators or activators of human KCNQ1 potassium channel; P51787; AID 2648; actives 0.35% (n = 310,000); CHO-K1 KCNQ1, thallium flux FluxOR fluorescence; hits give high values; B-score at 10 µM;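 active means fluorescence ratio B-score, a plate-corrected score, at least three library SD, with initial intensity B-score within 5 SD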
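assay system = CHO-K1 cells stably expressing KCNQ1 | medium = assay buffer, equal DMSO in all wells | timing = 37 °C overnight plating, 90-min dark dye load, 20-min compound pretreatment | measured by = kinetic FluxOR thallium fluorescence, 10-s 1-Hz baseline, 110-s post-stimulus read | measure = fluorescence change relative to baseline, converted to B score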
AI-2 QS modul = modulates the Vibrio harveyi AI-2 quorum sensing system; actives 0.4% (n = 300,000); Vibrio harveyi JMH597 AI-2 luminescence/OD600 ratio, 9 h; hits give low values; strain lacks LuxN and CqsS sensors; 0 = neutral-control median; activity change, % at 7.5 µM; AID 2094; in the data active means activity change below about -75%, passing the limit was not always enough; inconclusive means no clear call, values can overlap the other calls;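 further: luminescence divided by OD600 gain over 9 h not by final OD600 alone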
JMH597 growth = retest Vibrio harveyi JMH597 growth inhibition. OD600 absorbance, 9 h; lacks LuxN and CqsS sensors. shares compounds with AI-2 QS modul. actives 1% (n = 750). growth inhibition, % at 7.5 µM;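 active means every replicate shows growth inhibition above 50%; inconclusive means at least half, but not all, replicates pass that cutoff; inactive means fewer than half of replicates pass it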
BB721 lum counter = retest counter-screen: luminescence loss in constitutive-on quorum sensing strain BB721; shares compounds with AI-2 QS modul; Vibrio harveyi BB721 luminescence, 9 h; inhibition, % at 7.5 µM; actives 95% (n = 750);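 active means inhibition above about 80% in every replicate, not just on average, limit read from the data; inconclusive means at least half of replicates past the limit, but not all; inactive means fewer than half of replicates past the limit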
BB721 growth = retest: inhibitors of Vibrio harveyi BB721 growth | shares compounds with AI-2 QS modul | OD600 absorbance, 9 h | growth inhibition, % at 7.5 µM | actives 3% (n = 750) | AID 2728;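 active means every replicate shows growth inhibition above 50%; inconclusive means at least half but not all replicates above 50% inhibition; inactive means under half of replicates above 50% inhibition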
JMH597 AI-2 mod = Vibrio harveyi AI-2 signaling luminescence modulation – JMH597 strain, confirmation; shares compounds with AI-2 QS modul; Vibrio harveyi JMH597 AI-2 quorum sensing luminescence, 9 h; luxN and CqsS knockout, AI-2 only; inhibition, % at 7.5 µM; actives 97% (n = 750);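 active means every replicate shows more than 75% inhibition of signal versus neutral control wells; inconclusive means half to three quarters of replicates exceed 75% inhibition; inactive means fewer than half of replicates exceed 75% inhibition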
Active calls of the source: *; i = inactive; ? = inconclusive; · = no result given. In the library only some 4.2% were active in any assay of this set; here they are far more common.

SMILES	hERG rescue	SUMO Mot1 rescue	KCNQ1 inh	KCC2 mod	KCNQ1 act	AI-2 QS modul	JMH597 growth	BB721 lum counter	BB721 growth	JMH597 AI-2 mod
CC(C)(C)c1ccc(OCC(=O)NCc2ccco2)cc1	-18	8	i	·	i	?	24	88*	10	94*
CCOC(=O)c1c(C)nc(C)c(C(=O)OCC)c1-c1cccnc1	-8	-10	i	0.019	i	6	·	·	·	·
CCn1c(SCC(=O)NC2CC2)nnc1-c1ccc(C)cc1	-10	12	i	·	i	11	·	·	·	·
CCCCCc1nnc(NC(=O)Cn2cnc3ccccc3c2=O)s1	-8	-14	i	1.3	i	-94*	-1	98*	-5	99*
O=c1c2nnn(-c3ccc(Br)cc3)c2ncn1Cc1ccccn1	-12	-8	i	0.94	i	9	·	·	·	·
O=c1c2ccccc2nc(SCc2ccc([N+](=O)[O-])cc2)n1-c1ccc(Cl)cc1	-14	172	i	0.59	i	12	·	·	·	·
Clc1ccccc1Cn1nnc(-c2ccccc2)n1	-5	15	i	-0.011	i	-7	·	·	·	·
CC(NC(=O)C(=O)NCCC1=CCCCC1)c1ccccc1 (stereo not given)	-3	3	i	0.027	i	21	·	·	·	·
COCCn1c(=NC(=O)C2COc3ccccc3O2)sc2cc(S(N)(=O)=O)ccc21 (stereo not given)	-10	-3	i	-0.95	i	-7	·	·	·	·
Cc1ccc(CNC(=O)CCc2ccccc2)cc1	-8	-3	i	·	i	-81*	18	93*	18	94*
N#C/C(=N\Nc1cccc(Cl)c1)C(=O)c1ccccc1	-12	·	i	-2.5	i	11	·	·	·	·
O=C1CC(N2CCC(c3nc4ccccc4[nH]3)CC2)C(=O)N1Cc1ccccc1 (stereo not given)	-4	-6	i	0.8	i	26	·	·	·	·
Nc1cc(Oc2ccc(Cl)cc2Cl)nc(N)n1	-6	7	i	·	i	-95*	9	99*	-15	99*
CCOc1ccc(S(=O)(=O)Nc2cc(NS(=O)(=O)c3ccc(OCC)cc3)cc(C(=O)O)c2)cc1	·	-17	·	·	·	·	·	·	·	·
O=c1c2c(-c3ccccc3)csc2nc2c3ccccc3c(NCCN3CCOCC3)nn12	-26	·	i	-0.87	i	-96*	76*	100*	?	100*
Cc1ccc(S(=O)(=O)c2ccc(C)cc2)cc1	-3	-1	i	0.22	i	-92*	1	98*	-23	100*
O=C(CSc1n[nH]c(=O)n1C1CC1)Nc1ccc(Cl)c(Cl)c1	-8	4	i	·	i	-83*	-16	88*	-7	91*
O=S(=O)(NCc1ccccc1)c1ccc(NC(=S)NCc2ccco2)cc1	-9	-16	i	·	i	-97*	16	100*	-60	100*
CN1CCN(CCCNC(=O)Cn2nc(-c3ccccc3)ccc2=O)CC1	1	11	i	0.04	i	2	·	·	·	·
Cc1ccc2nc(NC(=O)COC(=O)c3ccco3)sc2c1	-6	0	i	·	i	-92*	-19	98*	-40	99*
O=C(CN1C(=O)c2ccccc2C1=O)Nc1cccc(S(=O)(=O)Nc2ccccc2Cl)c1	-4	134	i	-0.57	i	-83*	35	90*	41	93*
Cc1ccc(OCCC(=O)Nc2ccc(F)c(Cl)c2)cc1	-4	15	i	-1.2	i	-78*	-3	68	6	?
Fc1ccc(CSc2nnc(-c3cccs3)o2)cc1	-1	204	i	·	i	-89*	13	97*	9	97*
